# Source: PubChem (Broad Institute)
# Hits are enriched below; roughly 1.2% of the tested compounds scored in any of these assays.
# CaV13 FRET inh – Primary screen for inhibitors of IQ motif and Ca2+-dependent inactivation inhibitor domain binding in CACNA1D, Förster resonance energy transfer in living cells, … | HEK cells, CFP/YFP FRET ICDI-IQ, plate reader, 10 min; percent FRET-ratio fall versus neutral wells | 0.098% of 340,000 active | inhibition, % at 12.3 µM | AID 743397;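 active means mean replicate inhibition of at least 30% and at least 1% of replicates passing that level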;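 further: 0% = median of the neutral control wells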
# CAL PDZ FP-1 – CAL PDZ (human) peptide binding inhibition. Q9HD26. purified CAL PDZ, TMR-peptide fluorescence polarization, 1 h. inhibition, % at 24.9 µM. 0.92% of 300,000 active. AID 602252;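 active means mean inhibition of at least 30% with at least half of replicates also reaching 30%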;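 further: 0% = DMSO neutral control and 100% = excess unlabeled competitor peptide PRC23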
# ARNT-TACC3 inh – ARNT/TACC3 interaction disruption. Q9Y6A5. AlphaScreen His-ARNT PAS-B/GST-TACC3 binding, luminescence; TACC3 fragment carries E629A point mutation. 0.66% of 390,000 active. inhibition, % at 9.99 µM;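 active means mean inhibition of replicates at least 50% and at least half of replicates each reaching 50%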;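 further: 0% = complete ARNT plus TACC3 wells and 100% = ARNT alone without TACC3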
# CAL PDZ FP-2 – inhibitors of human CAL PDZ peptide binding; Q9HD26; purified CAL PDZ, TMR-peptide fluorescence polarization, 1 h; inhibition, % at 20 µM; 0.02% of 330,000 active;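 active means highest replicate inhibition of at least 40%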;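 further: plate controls were DMSO neutral control wells for no effect and unlabeled competitor peptide control wells for full effect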
#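 material = purified tagged CAL PDZ domain construct (CerCALP) | compound dosing = 20 µM, one dose | times = 1 h at RT | measured by = fluorescence polarization from S- and P-plane intensities, G-factor corrected | read-out = inhibition from polarization loss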
# * hit, by the source's call; / = not tested or not shown; + = active, no number.
SMILES,CaV13 FRET inh,CAL PDZ FP-1,ARNT-TACC3 inh,CAL PDZ FP-2
O=C(N/N=C/c1cc([N+](=O)[O-])ccc1O)C(O)(c1ccccc1)c1ccccc1,-2,4,49*,1
CCc1ccc2nc(Nc3nc(COC)cc(=O)[nH]3)nc(C)c2c1,-8,5,1,-3
O=C(C[C@@H]1C[C@H]2c3cc(NS(=O)(=O)c4ccccc4)ccc3O[C@H]2[C@H](CO)O1)N1CCCCC1,/,/,-4,/
COc1cc2sc3cc(NCCCN4CCOCC4)ccc3c(=O)c2cc1OC,-5,-10,28*,-1
COc1ccc(C(=O)N/C(=C\c2ccco2)C(=O)NCCCn2ccnc2)cc1,-5,/,19,0
COc1ccc(C(=O)N/C(=C\c2cn(C)c3ccccc23)C(=O)N2CCN(C)CC2)cc1,-2,0,9,-1
Cc1ccc(NC(=O)CSc2nc3nc(C)cc(C)c3c(=O)[nH]2)cc1,-4,37*,-3,/
COc1ccc(N(C(=O)c2csnn2)C(C(=O)NC2CCCC2)c2cccs2)cc1 (stereo not drawn),-3,44*,-4,0
NC(=S)NN=Cc1nccc2ccccc12,-6,2,77*,1
CCOC(=O)[C@H]1[C@H]2COc3ccc(Cl)cc3[C@@H]2N2C(=O)c3ccc(Cl)cc3NC(=O)[C@@]12C,-10,-2,15*,-2
COCc1cc(=O)[nH]c(Nc2nc3ccc(C)cc3o2)n1,/,-7,56*,-2
CC1(CSc2ccccc2)CC(=O)N1 (stereo not drawn),-5,/,/,/
C[C@@H](NC(=O)C[C@H]1CC[C@@H]2[C@H](COC[C@@H](O)CN2C)O1)c1ccccc1,/,/,13,/
Cc1cccnc1NC(=O)CSc1nnc(CNC(=O)c2cccc([N+](=O)[O-])c2)n1C,-7,42*,-4,-2
CC(C)N=c1scc(-c2ccco2)n1/N=C/c1ccc(O)c(O)c1,-10,/,27,-1
CCCC(=O)Nc1ccc2c(c1)OC[C@@H](C)N(C(=O)CC)C[C@@H](C)[C@H](OC)CN(C)C2=O,/,/,2,/
O=C(/C=C/c1ccccc1Cl)N(Cc1ccc(Cl)cc1)C1CCS(=O)(=O)C1 (stereo not drawn),-19,71*,4,-1
CCCCc1cc(=O)oc2c3c(cc(OCC(=O)N4CCC[C@H]4C(=O)O)c12)OC(C)(C)CC3,/,0,/,0
CC(C)C(=O)Nc1nnc(S(=O)(=O)N(C)c2ccc(Cl)cc2)s1,-21,45*,-11,/
CCOCCCNC(=S)N(CCCN(C)C)Cc1cc2cc3c(cc2[nH]c1=O)OCCO3,-4,5,27*,-2
CCOC(=O)/C(=C/C=C1\Sc2cc(OCC)c(OCC)cc2N1CC)C(C)=O,-4,-1,51*,1
O=C(NS(=O)(=O)c1ccc(Cl)s1)c1ccccc1,46*,-2,-6,-1
COn1c(SCc2ccc(C)cc2C)nc2ccccc2c1=O,-3,48*,-4,/
CCN(C(=O)CN1C(=O)S/C(=C\c2ccc(F)cc2)C1=O)C1CCS(=O)(=O)C1 (stereo not drawn),-3,4,15,-1
CC1CCCC(NC(=O)CCNC(=O)c2ccc(Cl)cc2)C1C (stereo not drawn),-7,-4,-11,-3
SMILES,CaV13 FRET inh,CAL PDZ FP-1,ARNT-TACC3 inh,CAL PDZ FP-2
NS(=O)(=O)c1cccc(NC(=O)COC(=O)CCC2CCCC2)c1,-7,85*,1,0
COc1ccccc1N1CCN(CCCNC(=O)Nc2ccccc2C)CC1,-1,-16,8,0
CCOc1ccc(NC(=O)CN(C)C(=O)c2ccc3nc(CC)c(CC)nc3c2)cc1OCC,-5,39*,-2,0
Cc1[nH]c(=O)[nH]c(=O)c1/C=N/NC(=O)[C@H](CC(C)C)NC(=O)OC(C)(C)C,/,-5,24,-1
O=C(NCCN1CCN(C(=O)c2ccccc2Cl)CC1)C(=O)NCc1ccccc1,-2,48*,4,-1
CCCCC(=O)Nc1ccc2c(c1)oc1ccccc12,-5,56*,1,-2
CCC(=O)N[C@@H]1CC[C@H](CC(=O)NCCN2CCCCC2)O[C@H]1CO,/,/,1,/
C/C(=N\OC(=O)c1cccc(C(F)(F)F)c1)c1sc(-c2ccccc2)nc1C,-5,52*,-5,-1
O=C1CSC(=S)N1N=Cc1cccc(OCc2ccccc2)c1,-5,/,/,/
O=C(Sc1cccc2cccnc12)c1ccccc1Br,-4,-3,75*,-2
COCC(=O)Nc1ccc2c(c1)OC[C@H](C)N(Cc1cccnc1)C[C@@H](C)[C@H](OC)CN(C)C2=O,/,/,7,/
COc1cc(OC)cc(C(=O)Nc2ccc3nc4n(c(=O)c3c2)CCCC4)c1,-3,0,25,0
O=C(Nc1ccccc1)N[C@H]1CC[C@@H](CCNS(=O)(=O)c2cccc(F)c2)O[C@@H]1CO,/,/,-4,/
COc1ccc(C2c3c(oc4ccccc4c3=O)C(=O)N2Cc2ccncc2)cc1OC (stereo not drawn),-6,/,/,/
O=C(O)CCCCCN1C(=O)CCC1=O,/,45*,-7,/
O=C(C[C@H]1C=C[C@@H](NC(=O)c2ccncc2)[C@@H](CO)O1)NCC1CCCCC1,/,/,1,/
C[C@@H]1CCCCO[C@H](CN(C)C(=O)Nc2ccc3c(c2)OCO3)[C@H](C)CN([C@H](C)CO)C(=O)c2cc(NC(=O)CCC(F)(F)F)ccc2O1,/,/,4,/
C[C@H](CO)N1C[C@H](C)[C@@H](CN(C)Cc2cccc(C(=O)O)c2)Oc2ncc(C#CCN(C)C)cc2C1=O,/,/,-8,/
CC(Oc1ccccc1)C(=O)NNC(=O)c1ccccn1 (stereo not drawn),-5,-5,51*,0
CC1=NN(C(N)=S)C(=O)C1N=Nc1ccccc1C (stereo not drawn),-7,-5,-2,-2
CC1(C)OC2OC(C(=O)N/N=C/c3cc(Br)ccc3O)C3OC(C)(C)OC3C2O1 (stereo not drawn),-16,-5,60*,-2
Cc1noc(C)c1S(=O)(=O)Nc1ccc2c(c1)C(=O)N([C@H](C)CO)C[C@H](C)[C@H](CN(C)C(=O)NC(C)C)O2,/,/,12,/
CN=c1scc(-c2ccccc2F)n1/N=C(\C)c1cccnc1,-3,-1,40*,1
C[C@H](CO)N1C[C@H](C)[C@H](CN(C)Cc2ccc(Oc3ccccc3)cc2)Oc2ccc(NC(=O)Nc3ccc4c(c3)OCO4)cc2C1=O,/,/,3,/
O=C(C[n+]1ccccc1)N/N=C/c1cc(Br)ccc1O,-4,-4,64*,/
COc1ccc(C2(C)NC(=O)N(CC(=O)c3cc(C)n(C4CC4)c3C)C2=O)cc1OC (stereo not drawn),-6,54*,4,-1
